The subject of data set [1] is Heart. The experiment in a line: Biodistribution in CD1 mouse heart assessed per gram of wet tissue at 400 to 600 kBq, iv after 60 mins post-injection by gamma counting. It counts as ADME, organism-based. The settings on record: in vivo, 1 h. In outline:
(§1)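 Female CD-1 mice (~8-12 weeks, 20-28 g) were fasted 24 h with free water. Conscious mice got 400-600 kBq [¹⁸F] tracer in saline by tail vein. At 5, 30, 60 or 120 min (n=4-5 per time) they were anesthetized, blood and urine sampled, then killed by cervical dislocation. Organs were weighed and γ-counted, giving % ID/g wet tissue.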

Data set [2] has as its system Spleen. The experiment in a line: Biodistribution in CD1 mouse spleen assessed per gram of wet tissue at 400 to 600 kBq, iv after 60 mins post-injection by gamma counting. The data set is classed as ADME, organism-based. The settings on record: in vivo, 1 h. In outline: (§2)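 Female CD-1 mice (~8-12 weeks, 20-28 g), habituated ≥48 h and fasted 24 h with water available. The [18F] tracer (>150 GBq/μmol at end of synthesis) was given in 200 μL saline into the tail vein of conscious animals. At each time point, n=4-5, mice were anaesthetised, blood and urine sampled, then killed by cervical dislocation. Organs were weighed and γ-counted, and values calculated as % ID/g wet tissue.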

Data set [3] in a line: Biodistribution in CD1 mouse adrenal gland assessed per gram of wet tissue at 400 to 600 kBq, iv after 60 mins post-injection by gamma counting. The data set is classed as ADME, organism-based. The note with it: in vivo, 1 h. In outline: as §1
Data set [4] has as its system Mus musculus. The experiment in a line: Plasma concentration in CD1 mouse assessed per gram of wet tissue at 400 to 600 kBq, iv after 60 mins post-injection by gamma counting in presence of 1 mg/kg, ip sigma 1/sigma 2 receptor antagonist haloperidol treated before compound addition. The note with it: in vivo, 1 h. On the set-up: route intravenous. The data set is classed as organism-based. The method, boiled down: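 Female CD-1 mice, fasted 24 h. […] Blood sampled and mice killed at 60 min pi. Samples weighed, γ-counted, %ID/g calculated. Compared with controls by two-tailed independent Student's t test.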

Data set [5] relates to Stomach. Description: Biodistribution in CD1 mouse stomach assessed per gram of wet tissue at 400 to 600 kBq, iv after 60 mins post-injection by gamma counting in presence of 1 mg/kg, ip sigma 1/sigma 2 receptor antagonist haloperidol treated before compound addition. It counts as organism-based. On the set-up: route intravenous. The note with it: in vivo, 1 h. In outline: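 They were killed at 60 min pi, and organs were weighed and γ-counted as % ID/g wet tissue. Comparison with controls used Student's t test (independent, two-tailed).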

Data set [6] deals with Kidney. Description: Biodistribution in CD1 mouse kidney assessed per gram of wet tissue at 400 to 600 kBq, iv after 60 mins post-injection by gamma counting in presence of 1 mg/kg, ip sigma 1/sigma 2 receptor antagonist haloperidol treated before compound addition. It counts as organism-based. The arrangement: dose 1 mg/kg, route intravenous. The note with it: in vivo, 1 h. The method, boiled down: (§3)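 Blocking arm in fasted female CD-1 mice (n=5). […] Animals were killed at 60 min post-injection, and organs were weighed and γ-counted as % ID/g wet tissue. Percent change was taken against the 60 min control group, with two-tailed unpaired Student's t test.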

Data set [7] in a line: Biodistribution in CD1 mouse adrenal gland assessed per gram of wet tissue at 400 to 600 kBq, iv after 60 mins post-injection by gamma counting in presence of 1 mg/kg, ip sigma 1/sigma 2 receptor antagonist haloperidol treated before compound addition. It counts as organism-based. On the set-up: dose 1 mg/kg, route intravenous. The settings on record: in vivo, 1 h. The method, boiled down:
as §3

The nature of data set [8]: Ratio of drug level in cerebellum to plasma in CD1 mouse at 400 to 600 kBq, iv after 60 mins post-injection. The data set is classed as ADME, organism-based. The method, boiled down:
(§4)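 Female CD-1 mice (~8-12 weeks, 20-28 g), fasted 24 h with free water; 400-600 kBq tracer in 200 μL saline by tail vein into conscious animals. Killed at set times pi (n=4-5 per time); blood and organs weighed, γ-counted, expressed as % ID/g wet tissue; ratio from cerebellum and plasma uptake.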

A short description of data set [9]: Ratio of drug level in cerebellum to plasma in CD1 mouse at 400 to 600 kBq, iv after 120 mins post-injection. It counts as ADME, organism-based. The method, boiled down:
as §4

Data set [10] is described as follows: Drug uptake in CD1 mouse adrenal gland at 400 to 600 kBq, iv after 120 mins post-injection by gamma counting relative to initial uptake. The data set is classed as ADME, organism-based. The note with it: in vivo, 2 h. The method, boiled down:
(§5)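 Organ % ID/g was measured by γ-counting after tail-vein injection of 400-600 kBq [18F] tracer in saline to fasted female CD-1 mice (n=4-5 per time). The 120 min pi value is expressed relative to the initial (5 min pi) uptake.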

Data set [11] is described as follows: Drug uptake in CD1 mouse thymus at 400 to 600 kBq, iv after 120 mins post-injection by gamma counting relative to initial uptake. It counts as ADME, organism-based. The settings on record: in vivo, 2 h. In outline: as §5
Data set [12] can be described thus: N-octanol-phosphate buffer distribution coefficient, log D in three buffered solution by shake flask method. It counts as physicochemical. The method, boiled down: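 [18F]-labelled tracer partitioned between n-octanol and Sorensen's phosphate buffer (50 mM, pH 7.2), Dulbecco's PBS (pH 7.2) or TRIS-HCl (30 mM, pH 7.2). Conventional shake-flask method, multiple distribution in duplicates, n = 50 in total.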

Data set [13] deals with Intestine. The experiment in a line: Biodistribution in CD1 mouse intestine assessed per gram of wet tissue at 400 to 600 kBq, iv after 5 mins post-injection by gamma counting. It counts as ADME, organism-based. The settings on record: in vivo. The method, boiled down: as §1
Data set [14] is described as follows: Biodistribution in CD1 mouse urine assessed as per gram of wet bladder at 400 to 600 kBq, iv after 5 mins post-injection by gamma counting. The data set is classed as ADME, organism-based. The settings on record: in vivo. In outline: as §2
Data set [15] is described as follows: Biodistribution in CD1 mouse adrenal gland assessed per gram of wet tissue at 400 to 600 kBq, iv after 5 mins post-injection by gamma counting. The note with it: in vivo. The data set is classed as ADME, organism-based. In outline:
as §1

Data set [16] concerns Brain. The experiment in a line: Biodistribution in CD1 mouse brain assessed per gram of wet tissue at 400 to 600 kBq, iv after 30 mins post-injection by gamma counting. The note with it: in vivo, 0.5 h. The data set is classed as ADME, organism-based. The method, boiled down: as §1
Data set [17] in a line: Biodistribution in CD1 mouse urine assessed as per gram of wet bladder at 400 to 600 kBq, iv after 30 mins post-injection by gamma counting. It counts as ADME, organism-based. The settings on record: in vivo, 0.5 h. In outline:
as §2

Data set [18] relates to Spleen. Description: Biodistribution in CD1 mouse spleen assessed per gram of wet tissue at 400 to 600 kBq, iv after 30 mins post-injection by gamma counting. The data set is classed as ADME, organism-based. The settings on record: in vivo, 0.5 h. The method, boiled down:
as §2

Data set [19] in a line: Biodistribution in CD1 mouse adrenal gland assessed per gram of wet tissue at 400 to 600 kBq, iv after 30 mins post-injection by gamma counting. The settings on record: in vivo, 0.5 h. It counts as ADME, organism-based. The method, boiled down: as §1
Data set [20] relates to Liver. The experiment in a line: Metabolic stability in CD1 mouse liver homogenate assessed as formation of 3-(3-Fluoropropyl)-3H-spiro[[2]benzofuran-1,4'-piperidine], 4-((3-(3-fluoropropyl)-3H-spiro[isobenzofuran-1,4'-piperidine]-1'-yl)methyl)phenol and 1-(1'-benzyl-3H-spiro[isobenzofuran-1,4'-piperidine]-3-yl)-3-fluoropropan-2-ol at 200 to 300 MBq, iv after 45 mins postinjection by radio-HPLC and radio-TLC. The note with it: in vivo, 0.75 h. It counts as ADME, organism-based. The method, boiled down:
(§6)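 Mice received 200-300 MBq [18F] tracer in 200 μL 0.9% saline via the tail vein, and samples were taken at 45 and 60 min (n=2 per time). Plasma was obtained by centrifugation (2000g, 4 °C, 10 min); brain and liver were homogenised in ice-cold 50 mM TRIS-HCl pH 7.4. Samples were precipitated with ice-cold MeCN and centrifuged (4000g, 4 °C, 15 min), and supernatants were analysed by gradient radio-HPLC and radio-TLC, with HPLC fractions γ-counted.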

A short description of data set [21]: Metabolic stability in CD1 mouse plasma at 200 to 300 MBq, iv after 60 mins post-injection by supelcosil C18 HPLC and TLC-radiochromatography. The settings on record: read-out: Stability. It counts as ADME, organism-based. In outline:
as §6

Data set [22] in a line: Metabolic stability in CD1 mouse brain at 200 to 300 MBq, iv after 60 mins post-injection by supelcosil C18 HPLC and TLC-radiochromatography. It counts as ADME, organism-based. The note with it: read-out: Stability. The method, boiled down: as §6

Take `[18F]CCCC1OC2(CCN(Cc3ccccc3)CC2)c2ccccc21` (configuration not stated): the Drug uptake in data set [1] turned out to be 2.46 %ID; in data set [2], 5.56 %ID; in [3], 7.78 %ID; in [4], 0.63 %ID; in data set [5], 5.88 %ID; in [6], 3.42 %ID. The Drug uptake in data set [7] is 5.72 %ID; in data set [10], over 70%; in data set [11], over 70%; in data set [13] it was 4.35 %ID; in [14] it was 2.89 %ID; in data set [15], 10.6 %ID. The Drug uptake in data set [16] was 3.18 %ID; in [17] it was 24.3 %ID; in data set [18], 5.86 %ID; in data set [19] it was 7.63 %ID. In data set [8], the Kp at 1 h came out at 5.75. The Kp at 2 h in data set [9] is 5.48. Besides, the logD in [12] was determined as 3.03. Besides, in data set [20], the Activity was found to be 45%. Also, the remaining at 1 h was over 85% in data set [21] and at least 95% in data set [22].

By Kp is commonly meant tissue or fluid exposure divided by exposure in the circulation. As usually defined, the logD is the decadic logarithm of the distribution of all forms, ionised or not, between an organic phase and buffer at a given pH. A lower logD goes with lower lipophilicity.
